Data reported in ChEMBL document CHEMBL4811303, “Synthesis and evaluation of trypanocidal activity of derivatives of naturally occurring 2,5-diphenyloxazoles” (Bioorg Med Chem, 2021).

How the values were obtained:
Trypanosoma evansi = test: Trypanocidal activity against Trypanosoma evansi assessed as reduction in intracellular ATP production incubated for 72 hrs by CellTiter-Glo luminescent cell viability assay; format: functional, organism-based
Procedure, shortened: (§1)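 Bloodstream trypanosomes in 96-well culture were exposed to compound in 5-fold serial dilutions from 25 µg/mL to 1.6 ng/mL for 72 h. Seeding and temperature: T. b. brucei, T. b. gambiense and T. b. rhodesiense at 5×10^3 cells/mL and 37 °C; T. evansi at 1×10^4 cells/mL and 37 °C; T. congolense at 2×10^5 cells/mL and 33 °C. Viability was read as intracellular ATP by CellTiter-Glo luminescence. Three replicates; IC50 calculated.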

[1] = Selectivity index, ratio of IC50 for cytotoxicity against bovine MDBK cells to IC50 for Trypanocidal activity against Trypanosoma brucei brucei; conditions: cattle
[2] = Selectivity index, ratio of IC50 for cytotoxicity against bovine MDBK cells to IC50 for Trypanocidal activity against Trypanosoma evansi
[3] = Selectivity index, ratio of IC50 for cytotoxicity against bovine MDBK cells to IC50 for Trypanocidal activity against Trypanosoma brucei gambiense; conditions: cattle
[4] = Selectivity index, ratio of IC50 for cytotoxicity against bovine MDBK cells to IC50 for Trypanocidal activity against Trypanosoma congolense
Trypanosoma congolense = test: Trypanocidal activity against Trypanosoma congolense assessed as reduction in intracellular ATP production incubated for 72 hrs by CellTiter-Glo luminescent cell viability assay; format: functional, organism-based; procedure, shortened: as §1
MDBK cells (Bos taurus) = test: Cytotoxicity against bovine MDBK cells assessed as reduction in cell viability incubated for 72 hrs by CCK8 assay
[5] = test system: Trypanosoma brucei gambiense; test: Trypanocidal activity against Trypanosoma brucei gambiense assessed as reduction in intracellular ATP production incubated for 72 hrs by CellTiter-Glo luminescent cell viability assay; format: functional, organism-based; procedure, shortened: as §1
[6] = Selectivity index, ratio of IC50 for cytotoxicity against bovine MDBK cells to IC50 for Trypanocidal activity against Trypanosoma brucei rhodesiense
[7] = test system: Trypanosoma brucei rhodesiense; test: Trypanocidal activity against Trypanosoma brucei rhodesiense assessed as reduction in intracellular ATP production incubated for 72 hrs by CellTiter-Glo luminescent cell viability assay; format: functional, organism-based; procedure, shortened: as §1
[8] = test system: Trypanosoma brucei brucei; test: Trypanocidal activity against Trypanosoma brucei brucei assessed as reduction in intracellular ATP production incubated for 72 hrs by CellTiter-Glo luminescent cell viability assay; format: functional, organism-based; procedure, shortened: as §1

| Compound | IC50 (Trypanosoma evansi) [µM] | selectivity ratio [1] | selectivity ratio [2] | selectivity ratio [3] | selectivity ratio [4] | IC50 (Trypanosoma congolense) [µM] | IC50 (MDBK cells (Bos taurus)) [µM] | IC50 [5] [µM] | selectivity ratio [6] | IC50 [7] [µM] | IC50 [8] [µM] |
| --- | --- | --- | --- | --- | --- | --- | --- | --- | --- | --- | --- |
| COc1ccccc1-c1nnc(-c2cccc(OC)c2OC)o1 | 7.5 | 2.4 | 4.3 | 2.4 | 12 | 2.7 | 32.3 | 13.3 | 2.4 | 13.4 | 13.3 |
| Oc1ccc(O)c(-c2cnc(-c3ccccc3)o2)c1 | 12.2 | 0.36 | 0.61 | 0.42 | 1.6 | 4.7 | 7.5 | 17.8 | 0.42 | 18.1 | 20.6 |
| COc1cccc(-c2ncc(-c3ccccc3C)o2)c1OC | 36 | 1.5 | 1.6 | 1.4 | 19 | 3 | 56.9 | 40 | 1.4 | 40 | 39.1 |
| CC1CS(=O)(=O)CCN1/N=C/c1ccc([N+](=O)[O-])o1 (stereo not given) [NIFURTIMOX] | 2.6 | – | – | – | – | 1.1 | – | – | – | 4.4 | 4.7 |
| CC(=O)Oc1ccc(OC(C)=O)c(-c2cnc(-c3cc(OC(C)=O)ccc3OC(C)=O)o2)c1 | 44.7 | 0.85 | 0.67 | 0.6 | 1.8 | 16.8 | 30 | 49.8 | 0.63 | 47.4 | 35.2 |
| Oc1ccccc1-c1nnc(-c2cccc(O)c2O)s1 | 2.1 | 3.5 | 6.3 | 3 | 16 | 0.85 | 13.6 | 4.6 | 3.1 | 4.4 | 3.9 |
| COc1ccc(OC)c(-c2ncc(-c3ccccc3OC)o2)c1 | > 80.3 | – | – | – | – | > 80.3 | > 321 | > 80.3 | – | > 80.3 | > 80.3 |
| COc1ccc(OC)c(-c2cnc(-c3cc(OC)ccc3OC)o2)c1 | > 73.2 | – | – | – | > 100 | 2.9 | > 293 | > 73.2 | – | > 73.2 | > 73.2 |
| COc1ccccc1-c1cnc(-c2cccc(OC)c2OC)o1 | > 80.3 | – | – | – | > 414 | 0.78 | > 321 | > 80.3 | – | > 80.3 | > 80.3 |
| Cc1ccc(C(=O)Nc2ccc(S(=O)(=O)O)c3cc(S(=O)(=O)O)cc(S(=O)(=O)O)c23)cc1NC(=O)c1cccc(NC(=O)Nc2cccc(C(=O)Nc3cc(C(=O)Nc4ccc(S(=O)(=O)O)c5cc(S(=O)(=O)O)cc(S(=O)(=O)O)c45)ccc3C)c2)c1 [SURAMIN] | 0.38 | – | – | – | – | 7.2 | – | 0.064 | – | 0.076 | 0.066 |
| COc1ccccc1-c1cnc(-c2cccc(OC)c2OC)s1 | 30.9 | 3.6 | 3.7 | 3.6 | 20 | 5.7 | 114 | 31.4 | 3.9 | 29.6 | 32 |
| COc1cccc(-c2ncc(-c3ccccc3O)o2)c1OC | > 84.1 | – | – | – | – | > 84.1 | > 336 | > 84.1 | – | > 84.1 | > 84.1 |
| COc1cccc(-c2ncc(-c3ccccc3)o2)c1OC | 59.3 | 0.47 | 0.68 | 0.48 | 10 | 4 | 40.6 | 84.7 | 0.48 | 84.1 | 86.6 |
| COc1cccc(-c2ncc(-c3ccccc3OCc3ccccc3)o2)c1OC | 16.7 | 6.3 | 5.8 | 6 | 13 | 7.7 | 97.6 | 16.2 | 6.2 | 15.8 | 15.5 |
| COc1ccc(-c2cnc(-c3cccc(OC)c3OC)o2)cc1 | 64.5 | 0.3 | 0.35 | 0.31 | 1.3 | 17.3 | 22.8 | 74.5 | 0.3 | 77 | 76.4 |
| COc1ccc(OC)c(-c2cnc(-c3ccccc3)o2)c1 | > 88.9 | – | – | – | > 23 | 15.4 | > 355 | > 88.9 | – | > 88.9 | > 88.9 |
| COc1ccccc1-c1coc(-c2cccc(OC)c2OC)n1 | 37.9 | > 8.4 | > 8.5 | > 8.3 | > 34 | 9.4 | > 321 | 38.7 | > 10 | 31.6 | 38.1 |
| CC(=O)Oc1ccc(OC(C)=O)c(-c2ncc(-c3ccccc3OC(C)=O)o2)c1 | 34 | 1.9 | 1.9 | 1.2 | 4.4 | 14.4 | 64.2 | 55.3 | 1.1 | 56 | 33.6 |
| COc1ccc(-c2ncc(-c3ccccc3OC)o2)c(OC)c1 | 65.1 | 0.79 | 0.91 | 1.7 | 3.9 | 15.3 | 59.5 | 35.8 | 1 | 59.2 | 75.3 |
| CCCOc1ccccc1-c1cnc(-c2cccc(OC)c2OC)o1 | 28.4 | > 15 | > 10 | > 10 | > 39 | 7.6 | > 295 | 28.2 | > 11 | 27.1 | 20.3 |
| COc1cccc(-c2ncc(-c3ccccc3N(C)C)o2)c1OC | 24.7 | > 15 | > 12 | > 8.8 | > 66 | 4.6 | > 308 | 35.2 | > 13 | 23.3 | 20.4 |
| COc1ccccc1-c1nnc(-c2cccc(OC)c2OC)s1 | 28.1 | > 10 | > 11 | > 14 | > 80 | 3.8 | > 305 | 22.1 | > 11 | 27.2 | 29.8 |
| COc1ccc(-c2cnc(-c3cccc(OC)c3OC)o2)c(OC)c1 | 28.2 | > 8.3 | > 10 | > 9.4 | > 190 | 1.5 | > 293 | 31.2 | > 10 | 28.7 | 35.4 |
| CCOc1ccccc1-c1cnc(-c2cccc(OC)c2OC)o1 | > 76.8 | – | – | – | > 69 | 4.4 | > 307 | > 76.8 | – | > 76.8 | > 76.8 |
| COc1ccc(OC)c(-c2cnc(-c3ccccc3OC)o2)c1 | > 80.3 | – | – | > 14 | > 75 | 4.3 | > 321 | 22.2 | – | > 80.3 | > 80.3 |
| COc1ccccc1-c1cnc(-c2ccccc2OC)o1 | > 88.9 | – | – | – | > 128 | 2.8 | > 355 | > 88.9 | – | > 88.9 | > 88.9 |
| COc1ccc(OC)c(-c2cnc(-c3cccc(OC)c3OC)o2)c1 | > 73.2 | – | – | – | > 188 | 1.6 | > 293 | > 73.2 | – | > 73.2 | > 73.2 |
| COc1ccc(-c2cnc(-c3ccc(OC)cc3)o2)cc1 | > 88.9 | – | – | – | – | > 88.9 | > 355 | > 88.9 | – | > 88.9 | > 88.9 |
| COc1cccc(-c2ncc(-c3ccccc3NC(C)=O)o2)c1OC | > 73.9 | – | – | – | > 7.8 | 38.2 | > 296 | > 73.9 | – | > 73.9 | > 73.9 |
